Assay outcomes: PubChem, several laboratories
CHOP inhibitor – blocks CHOP induction under ER stress; CHO-K1 CHOP-promoter luciferase, tunicamycin-induced, 15-18 h; inhibition, % at 10 µM; 220,000 compounds, 3.8% hits; AID 2732;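 active = compounds that reduced the stress-induced luciferase reporter signal by more than about 70% of percent inhibition, limit read from the data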;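 also: 0% = tunicamycin plus vehicle and 100% = wells without tunicamycin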
UPR XBP1 act – activators of adaptive arm of unfolded protein response (XBP1) | CHO-XBP1 luciferase reporter, IRE1-XBP1 UPR activation, luminescence; percent of tunicamycin response, DMSO as zero | activation, % at 20 µM | 330,000 compounds, 0.33% hits | AID 463104;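 active = versus positive control, 20 µM dose yields 30% or more activation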;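 also: 100% = tunicamycin at 10 µg/mL and 0% = DMSO only wells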
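Test system: CHO-XBP1 luciferase reporter cells | Buffer or medium: Serum-containing F12 medium, 10% FBS | Schedule: 6 h compound exposure at 37 °C, 5% CO2 | Detection: Steady-Glo luciferase glow luminescence, 10 min after reagent addition | Read-out basis: Activation, % of tunicamycin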
Dynein cargo inh – blocks dynein driven cargo transport along microtubules | 3617.4 mouse cells, GR-EGFP nuclear translocation imaging; test concentration mostly 20 µM; stimulated with dexamethasone, 1 µM; active compounds read low | z-score, hits read low | 220,000 compounds, 0.47% hits | AID 1381;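 active = plate z-score of nuclear minus cytoplasmic receptor signal below a set negative limit, without overly bright fluorescence or cell loss, cut at about -3.5 in these data, passing the limit was not always enough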;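 also: z-score of nuclear minus cytoplasmic ring GR-EGFP intensity difference per well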
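Medium: Induction medium lacking tetracycline, stripped serum | Probe or stimulus: 1.0 µM final dexamethasone stimulus | Schedule: 48 h induction, then 1 h compound, then 30 min agonist, 37 °C | Signal: Automated 10x imaging of fixed Hoechst-stained cells | Evaluation: Per-cell GR-EGFP intensity, nucleus versus surrounding cytoplasmic ring, well-averaged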
B2AR ag – agonists of human beta-2 adrenergic receptor inducing internalization | 340,000 compounds, 0.43% hits | P07550 | response, % (no concentration beside the values) | Am2.2-beta2AR cells, FAP receptor internalization, flow cytometry;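 active = response above a set limit, near 3 SD of response in nonfluorescent compounds, cut at about 42% in these data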
Target sequence (P07550 whole entry, looked up): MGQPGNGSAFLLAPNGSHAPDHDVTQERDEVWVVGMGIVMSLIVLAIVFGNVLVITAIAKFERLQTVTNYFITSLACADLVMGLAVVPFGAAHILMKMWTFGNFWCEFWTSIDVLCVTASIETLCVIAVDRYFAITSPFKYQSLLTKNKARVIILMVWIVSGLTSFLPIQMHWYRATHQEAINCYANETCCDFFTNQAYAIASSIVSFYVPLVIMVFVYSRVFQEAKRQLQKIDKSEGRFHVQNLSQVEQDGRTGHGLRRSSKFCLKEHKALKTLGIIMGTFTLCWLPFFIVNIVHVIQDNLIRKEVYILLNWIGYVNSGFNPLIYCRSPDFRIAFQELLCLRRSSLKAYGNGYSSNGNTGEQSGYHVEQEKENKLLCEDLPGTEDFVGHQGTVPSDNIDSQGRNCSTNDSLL
UPR CHOP act – activators of apoptotic arm of unfolded protein response (CHOP) | CHO-CHOP luciferase reporter, UPR activation, luminescence; percent of tunicamycin response over DMSO baseline | activation, % at 10 µM | 330,000 compounds, 0.34% hits;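 active = at 10 µM dose, activation of 40% or more, normalized to positive control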;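 also: 100% = tunicamycin at 10 µg/mL and 0% = DMSO alone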
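System: CHO-CHOP luciferase reporter cell line; amount: 500 cells/well; buffer or medium: F12 medium containing 10% fetal bovine serum; incubation: 6 h compound exposure at 37 °C after overnight seeding; measured by: luciferase luminescence after 10 min with Steady-Glo reagent; evaluation: % reporter activation, DMSO baseline versus tunicamycin full activation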
p-CIP stab down – lowers stability of the mouse p/CIP coactivator protein; Q05BA5; F442A p/CIP-EGFP cells, EGFP fluorescence, 16 h; decrease of EGFP signal, % at 10 µM; 290,000 compounds, 0.01% hits; AID 1984;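 active = EGFP signal decrease of at least 30% at 10 µM or well 3 SD below plate mean, unless failing retest; inactive = the rest, including hits failing retest or dose response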
CHOP inh conf – confirmation of CHOP induction inhibitors | shares compounds with CHOP inhibitor | CHO-CHOP promoter luciferase reporter, tunicamycin-induced, luminescence | 2,100 compounds, 45% hits | inhibition, % at 10 µM | AID 504437;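 active = mean of three repeat readings of reporter signal inhibition above a set limit, cut at about 70% in these data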;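 also: 0% = tunicamycin plus vehicle and 100% = wells lacking tunicamycin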
UPR CHOP confirm – apoptotic UPR (CHOP) activation, confirmed | shares compounds with UPR CHOP act | CHO-CHOP cells, CHOP-luciferase reporter luminescence; percent of tunicamycin response, DMSO as zero | activation, % at 10 µM | 1,000 compounds, 64% hits | AID 463112; in the data active = activation above about 33%;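 also: 0% = DMSO wells and 100% = tunicamycin 10 µg/mL wells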
XBP1 UPR conf – adaptive UPR (XBP1) activation, confirmed; shares compounds with UPR XBP1 act; CHO-XBP1 IRE1-XBP1 luciferase reporter, luminescence; activation, % at 20 µM; 1,000 compounds, 63% hits;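 active = reporter signal at least 30% of the positive control's activation in two or more of four replicate wells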;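 also: plate controls were DMSO negative control for no effect and tunicamycin 10 µg/mL positive control for full effect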
The depositor's hits bear a star; x = no result given. The sample as a whole holds a higher share of hits than the screen did.

SMILES	CHOP inhibitor	UPR XBP1 act	Dynein cargo inh	B2AR ag	UPR CHOP act	p-CIP stab down	UPR CHOP confirm	others
CN1CSC(=S)N(C)C1	-27	-2	-1	7	40*	0	30
CN1C(=O)NC(=O)/C(=C\C=C\c2ccccc2[N+](=O)[O-])C1=O	99*	-6	-1.5	x	203*	0	263*	CHOP inh conf=-27
CCN(CC)C(=O)c1ccc(NC(=O)c2cccc(C(F)(F)F)c2)cc1	30	-2	1.8	3	-1	0	x
O=C1NC(=O)C(=Cc2cn(CCOc3ccc4c(c3)OCO4)c3ccccc23)C(=O)N1	99*	31*	-0.43	42	11	-13	x	CHOP inh conf=-13;XBP1 UPR conf=79*
Cn1cc(/C=C2\C(=O)NC(=O)N(c3ccccc3)C2=O)c2ccccc21	x	-2	x	-1	1	-11	x
CC(=O)OC1CC[C@@]2(C)C(=CC(=O)C3C4CCC(OC(C)=O)[C@@]4(C)CCC32)C1 (stereo partly drawn)	x	1	x	-5	0	x	x
CCCCCCn1c(=O)c(C(=O)Nc2ncccc2C)c(O)c2ccccc21	x	36*	x	-6	61*	-20	27
CC(C)CCNC(=O)c1c(N)n(Cc2ccc3c(c2)OCO3)c2nc3ccccc3nc12	36	5	-0.76	2	1	-4	x
O=c1[nH]c(O)c(/C=C2/C=CC(c3cc(Cl)ccc3Cl)=N2)c(=O)[nH]1	103*	68*	3.2	-23	13	-24	x	CHOP inh conf=46;XBP1 UPR conf=111*
CN[C@@H](C)[C@H](O)c1ccccc1	13	x	x	x	x	x	x
O=C1C2CCCC1C(N1CCCC1)CC2 (stereo not drawn)	18	2	0.96	0	-1	-1	x
COc1ccc(N2C(=O)/C(=C/c3ccc(C)o3)C(=O)NC2=S)cc1	x	-1	x	44*	433*	-11	-9
CN(N=O)c1cc(O)ccc1O	-12	x	x	x	x	x	x
Cc1ccc(C[n+]2c(-c3ccc(C)cc3)cc(-c3ccc(C)cc3)cc2-c2ccc(C)cc2)cc1	x	42*	x	-11	77*	x	238*	XBP1 UPR conf=19
CCC(C)N1C(=O)/C(=C\c2cc3c4c(c2)CCCN4CCC3)C(=O)NC1=S (stereo not drawn)	-62	-4	-0.69	-80	25	-6	x
O=C1NC(=O)N(Cc2ccccc2Cl)C(=O)/C1=C/c1cccs1	106*	47*	0.49	40	52*	4	50*	CHOP inh conf=-30;XBP1 UPR conf=74*
O=C1NC(=O)N(c2ccccc2)C(=O)/C1=C/C=C/c1ccco1	-15	-5	-2.2	59*	62*	-30	256*
Cc1cc(/C=C2/C(=O)NC(=O)N(c3ccccc3)C2=O)c(C)n1-c1ccc(F)cc1	x	-1	-0.56	-2	1	x	x
Cc1nc(N2CCN(Cc3ccc4c(c3)OCO4)CC2)[nH]c(=O)c1C	x	-4	x	23	2	4	x
C=CCN1C(=O)/C(=C/c2ccc3c(c2)CCCN3CCC)C(=O)NC1=S	15	-1	-1.6	1	95*	-11	164*
Cc1cccc(N2C(=O)NC(=O)/C(=C\c3cccn3-c3ccc(Cl)cc3)C2=O)c1	35	-3	-0.32	14	419*	2	22
CCCCn1c(O)c(C(=O)/C=C/c2ccc3c(c2)OCO3)c(=O)[nH]c1=O	29	-2	0.17	1	2	2	x
CCOC(=O)C(O)(c1ccc(N(CC)S(=O)(=O)c2ccc(C)cc2)cc1)C(F)(F)F (stereo not drawn)	64	0	-0.42	6	1	8	x
C=C(C)C(Cc1c(OC)ccc(C(=O)/C=C/c2ccc(O)cc2)c1O)OO (stereo not drawn)	x	2	x	10	47*	x	19
CN(C)c1ccc(C=C2C(=O)NC(=O)NC2=O)cc1	x	x	x	17	x	x	x
SMILES	CHOP inhibitor	UPR XBP1 act	Dynein cargo inh	B2AR ag	UPR CHOP act	p-CIP stab down	UPR CHOP confirm	others
CC(=O)N1CC(=O)Nc2ccc(F)cc2C1c1ccccc1 (stereo not drawn)	x	-4	x	1	-3	-15	x
O=C1NC(=O)C(=Cc2ccc(-c3ccc(Cl)cc3)o2)C(=O)N1	x	0	x	60*	71*	2	75*
O=C(COc1ccc2ccccc2c1)N1CCN(Cc2c[nH]c3ccccc23)CC1	-149	20	0.25	9	76*	4	43*
NC(N)=NOCC[C@H](N)C(=O)O	-22	x	x	x	x	x	x
CCCC[C@@H](C)C[C@@H](C)C(=O)N(C)[C@@H](CC(C)C)C(=O)N[C@H](C(=O)N(C)[C@H](C(=O)N1C[C@@H](O)C[C@H]1C(=O)N1C(=O)C=C[C@@H]1C)C(C)C)C(C)OC(C)=O (stereo partly drawn)	x	51*	x	36	73*	x	46*	XBP1 UPR conf=74*
CC1CN(c2ccc([N+](=O)[O-])c3cccnc23)CC(C)N1 (stereo not drawn)	-86	-3	0.26	3	1	-17	x
COc1cc(CN2CCN(c3cc(C)ccc3C)CC2)ccc1O	-11	14	-0.23	7	393*	-9	152*
C=C(C=O)CC1CC(O)[C@]2(C)OC3C[C@@H]4OC5C[C@]6(C)O[C@]7(C)CCC8OC9C[C@]%10(C)OC(/C(C)=C\CO)C(O)CC%10OC9CC(C)C8OC7CC6O[C@]5(C)C/C=C\C4OC3CC2O1 (stereo partly drawn)	x	-2	x	0	1	x	x
Cc1ccc(/C=C2\C(=O)NC(=O)N(CCc3ccc(F)cc3)C2=O)s1	-26	2	0.56	5	0	14	x
CC(=O)OCC1=C(C(=O)[O-])N2C(=O)[C@@H](NC(=O)CCC[C@@H](N)C(=O)[O-])[C@H]2SC1.[Zn+2]	-15	x	x	x	x	x	x
COC(=O)C1=C(c2cccc(C#N)c2)C[C@@H]2CC[C@H]1N2C(=O)NCCOc1ccc(OC)cc1	x	2	x	0	1	x	x
NC(N)=N/N=C/c1ccc(N(c2ccccc2)c2ccccc2)cc1	x	62*	x	38	74*	-3	31	XBP1 UPR conf=3
CC1CCC/C=C/C2CC(O)CC2C(O)/C=C/C(=O)O1 (stereo not drawn)	14	18	0.33	23	123*	2	103*
CCOC(=O)c1c(C)[nH]c(C)c1C(=O)C(Cc1ccccc1)N(C)C (stereo not drawn)	x	0	x	-2	2	2	x
